Reference: paper PMC5086809 (European journal of pharmacology, 2013)

Target: T1, human GPR119 receptor (G protein-coupled receptor 119) (Homo sapiens, UniProt Q8TDV5)
T1 sequence (Q8TDV5 1-335): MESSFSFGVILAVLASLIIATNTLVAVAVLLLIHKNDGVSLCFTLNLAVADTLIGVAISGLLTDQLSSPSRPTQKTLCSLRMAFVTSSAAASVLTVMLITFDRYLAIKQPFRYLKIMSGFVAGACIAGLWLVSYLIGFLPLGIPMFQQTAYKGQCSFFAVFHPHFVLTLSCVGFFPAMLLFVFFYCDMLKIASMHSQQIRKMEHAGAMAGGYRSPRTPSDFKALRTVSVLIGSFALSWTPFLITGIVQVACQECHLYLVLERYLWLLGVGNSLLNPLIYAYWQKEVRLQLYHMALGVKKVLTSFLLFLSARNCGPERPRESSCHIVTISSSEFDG
Experiment: HTRF cAMP accumulation assay, stable HEK293 cells
Format: cell-based
Procedure, shortened: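 HEK293 cells stably transfected with human GPR119, selected in 800 µg/ml geneticin and kept in 400 µg/ml G418. Test compound in DMEM with 2.5% fatty acid-free BSA, 30 min at room temperature. HTRF read (d2-cAMP plus Eu-cryptate anti-cAMP, 2 h, ex 337/em 665 and 620 nm). cAMP taken from a standard curve; EC50 from a sigmoidal fit; five independent experiments.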

Structure (SMILES)	EC50 [µM]
CC(C)c1noc(C2CCN(c3ncnc(Nc4ccc(S(C)(=O)=O)cc4F)c3[N+](=O)[O-])CC2)n1 [AR231453]	0.011
CCCCC/C=C\C/C=C\C/C=C\CCCCCCC(=O)NCCO [Dihomo-γ-linolenoyl ethanolamide]	25.6
CC/C=C\C/C=C\C/C=C\C/C=C\C/C=C\C/C=C\CCC(=O)NCCO [Docosahexaenoyl ethanolamide]	63.8
CCCCC/C=C\C/C=C\C/C=C\C/C=C\CCCCCC(=O)NCCO [Docosatetra-7Z,10Z,13Z,16Z-enoyl ethanolamide]	40.2
CC/C=C\C/C=C\C/C=C\C/C=C\C/C=C\CCCC(=O)NCCO [Eicosapentaenoyl ethanolamide]	65.6
CCCCC/C=C\C/C=C\CCCCCCCC(=O)NCCO [Linoleoyl ethanolamide]	8.11
CCCCCCCC/C=C\CCCCCCCC(N)=O [Oleamide]	42.9
CCCCCCCC/C=C\CCCCCCCC(=O)NCCc1ccc(O)c(O)c1 [Oleoyl dopamine]	54.8
CCCCCCCC/C=C\CCCCCCCC(=O)NCCO [Oleoyl ethanolamide]	7.65
CC(C)(C)OC(=O)N1CCC(OCc2nc(-c3ccncc3)no2)CC1 [PSN632408]	7.61
CCCCCCCCCCCCCCCC(=O)NCCO [Palmitoyl ethanolamide]	10.1
